The results in this text go back to ChEMBL document CHEMBL1144414, “C-5-disubstituted barbiturates as potential molecular probes for noninvasive matrix metalloproteinase imaging” (J Med Chem, 2005).

The nature of series [1]: Partition coefficient (logD7.4). It is filed as physicochemical. The following applies: octanol/water, pH 7.4.
The species named for another series is Homo sapiens. As to the kind of experiment: Ratio of IC50 for human Matrix metalloprotease 2 binding and Matrix metalloprotease 9.
For series [2], the target named is T1, 72 kDa type IV collagenase (Homo sapiens, UniProt P08253). As to the kind of experiment: In vitro inhibition of human Matrix metalloprotease 2. In a few lines: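 Human active MMP-2 (1 nM) preincubated with inhibitor (10 pM to 1 mM) in 50 mM Tris·HCl pH 7.5, 0.2 M NaCl, 5 mM CaCl2, 20 µM ZnSO4, 0.05% Brij 35, 37 °C, 30 min. Fluorogenic Mca-Pro-Leu-Gly-Leu-Dpa-Ala-Arg-NH2 substrate (10 µL of 50 µM into 90 µL) added. Fluorescence (ex 330/em 390 nm) followed at 37 °C. Initial 10-min rates fitted by nonlinear regression for IC50.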

For series [3], the target named is T2, Matrix metalloproteinase-9 (Homo sapiens, UniProt P14780). As to the kind of experiment: (§1) In vitro inhibition of human Matrix metalloprotease 9. In a few lines:
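Human active MMP-9 (2 nM) preincubated 30 min at 37 °C with inhibitor (10 pM to 1 mM) in 50 mM Tris·HCl pH 7.5, 0.2 M NaCl, 5 mM CaCl2, 20 µM ZnSO4, 0.05% Brij 35. Fluorogenic Mca-Pro-Leu-Gly-Leu-Dpa-Ala-Arg-NH2 substrate added from a 50 µM stock. Fluorescence (ex 330/em 390 nm) followed at 37 °C. Initial 10-min linear rates versus dose; IC50 by nonlinear regression.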

The target in series [4] is T1, 72 kDa type IV collagenase. Put plainly: In vitro inhibition of human Matrix metalloprotease 2; I.A.=inactive. In a few lines: (§2)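 Human active enzyme, MMP-2 at 1 nM or MMP-9 at 2 nM, preincubated 30 min at 37 °C with inhibitor (10 pM to 1 mM) in 50 mM Tris·HCl pH 7.5, 0.2 M NaCl, 5 mM CaCl2, 20 µM ZnSO4, 0.05% Brij 35. Mca-PLGL-Dpa-AR-NH2 substrate added, fluorescence followed at 37 °C (ex 330/em 390 nm). Initial 10-min rates fitted by nonlinear regression for IC50.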

For series [5], the target named is T2, Matrix metalloproteinase-9. As to the kind of experiment: In vitro inhibition of human Matrix metalloprotease 9; I.A.=inactive. In a few lines: as §2
For series [6], the target named is T2, Matrix metalloproteinase-9. The series is described as §1. This is another data set of the same source.

T1 sequence (P08253 whole entry): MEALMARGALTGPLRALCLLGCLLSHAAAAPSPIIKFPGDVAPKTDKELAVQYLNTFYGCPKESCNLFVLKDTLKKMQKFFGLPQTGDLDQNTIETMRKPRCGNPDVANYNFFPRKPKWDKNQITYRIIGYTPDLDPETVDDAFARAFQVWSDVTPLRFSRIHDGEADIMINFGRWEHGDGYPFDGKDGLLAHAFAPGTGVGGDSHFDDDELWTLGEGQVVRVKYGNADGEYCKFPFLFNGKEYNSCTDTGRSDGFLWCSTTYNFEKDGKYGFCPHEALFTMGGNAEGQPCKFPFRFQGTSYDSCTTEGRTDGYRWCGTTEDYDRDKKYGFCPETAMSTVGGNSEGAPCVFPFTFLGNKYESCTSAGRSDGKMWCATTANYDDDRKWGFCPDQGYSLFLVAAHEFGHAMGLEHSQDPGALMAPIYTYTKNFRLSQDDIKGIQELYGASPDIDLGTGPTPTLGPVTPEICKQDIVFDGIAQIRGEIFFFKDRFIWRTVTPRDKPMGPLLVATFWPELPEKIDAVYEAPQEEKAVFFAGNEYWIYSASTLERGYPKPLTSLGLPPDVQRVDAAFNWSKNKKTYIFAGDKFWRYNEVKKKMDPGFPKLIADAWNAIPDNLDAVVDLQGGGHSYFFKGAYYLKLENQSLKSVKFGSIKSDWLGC
T2 sequence (P14780 whole entry): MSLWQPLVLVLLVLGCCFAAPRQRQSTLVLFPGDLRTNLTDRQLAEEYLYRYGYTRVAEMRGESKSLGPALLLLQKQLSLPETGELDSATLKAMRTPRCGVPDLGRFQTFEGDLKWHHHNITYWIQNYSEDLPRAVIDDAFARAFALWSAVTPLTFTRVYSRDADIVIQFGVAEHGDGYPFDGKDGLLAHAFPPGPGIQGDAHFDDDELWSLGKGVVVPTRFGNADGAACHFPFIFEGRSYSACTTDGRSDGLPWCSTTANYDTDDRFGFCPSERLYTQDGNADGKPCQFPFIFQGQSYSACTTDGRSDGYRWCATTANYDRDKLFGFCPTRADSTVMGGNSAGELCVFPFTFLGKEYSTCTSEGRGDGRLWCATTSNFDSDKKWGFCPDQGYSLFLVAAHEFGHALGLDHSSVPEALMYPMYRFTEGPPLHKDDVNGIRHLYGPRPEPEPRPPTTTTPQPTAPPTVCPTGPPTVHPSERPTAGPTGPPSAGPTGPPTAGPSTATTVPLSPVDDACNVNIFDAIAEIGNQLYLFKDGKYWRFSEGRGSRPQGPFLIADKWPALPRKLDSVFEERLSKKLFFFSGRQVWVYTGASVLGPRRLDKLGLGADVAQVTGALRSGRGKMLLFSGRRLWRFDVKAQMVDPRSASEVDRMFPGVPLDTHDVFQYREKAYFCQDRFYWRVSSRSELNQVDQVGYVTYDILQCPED

On to `O=C1NC(=O)C(c2ccc(Oc3ccc(Br)cc3)cc2)(N2CCN(c3ccc(F)cc3)CC2)C(=O)N1`, for which the logD in series [1] came out at 6.11. Further, the Selectivity in the series filed under Homo sapiens was 0.63.
For the compound `CC(C)[C@@H](NS(=O)(=O)c1ccc(C#CCCCC[18F])cc1)C(=O)O`, in series [2], the IC50 was 1.9 µM.
For the compound `COc1ccc(Oc2ccc(C3(N4CCN(CCO)CC4)C(=O)NC(=O)NC3=O)cc2)cc1`, the logD in series [1] worked out at 1.79. The Selectivity in the series listed under Homo sapiens turned out to be 1.5.
In series [1], `O=C1NC(=O)C(c2ccc(Oc3ccc(Br)cc3)cc2)(N2CCN(CCO)CC2)C(=O)N1` gave a logD of 3.42. The Selectivity in the series filed under Homo sapiens was 2.3.
Take `O=C1NC(=O)C(c2ccc(Oc3ccc(Br)cc3)cc2)(N2CCN(C(=O)c3cccc(I)c3)CC2)C(=O)N1`: in series [1], the logD amounted to 5.86. Further, the IC50 in series [3] turned out to be 0.02 µM; in series [2], 0.015 µM. For the same compound, the Selectivity in the series listed under Homo sapiens is 0.75.
As to `O=C1NC(=O)C(c2ccc(Oc3ccc(Br)cc3)cc2)(N2CCNCC2)C(=O)N1`, the logD in series [1] was 3.04. Further, the IC50 was determined as 0.002 µM in series [3] and 0.005 µM in series [2]. Further, the Selectivity in the series filed under Homo sapiens was determined as 2.5.
The like results for `O=C(O)CCN1CCN(C2(c3ccc(Oc4ccc(Br)cc4)cc3)C(=O)NC(=O)NC2=O)CC1` were, in that order, 0.81, 0.026 µM, 0.085 µM and 3.3.
Compound `O=C1NC(=O)C(c2ccc(Oc3ccc(Br)cc3)cc2)(N2CCN(CCBr)CC2)C(=O)N1` showed a logD in series [1] of 4.67. Further, the results for the IC50 in series [3] and in series [2] were 0.026 µM and 0.03 µM, respectively. Moreover, the Selectivity in the series filed under Homo sapiens is 1.2.
Compound `O=C1NC(=O)C(c2ccc(Oc3ccc(Br)cc3)cc2)(N2CCN(c3ccc(I)cc3)CC2)C(=O)N1` came in with a logD in series [1] of 7.22. Moreover, the IC50 in series [3] came out at 0.01 µM; in series [2], 0.086 µM. Moreover, in the series listed under Homo sapiens, the Selectivity is 8.6.
Take `C[Si](C)(C)c1ccc(N2CCN(C3(c4ccc(Oc5ccc(Br)cc5)cc4)C(=O)NC(=O)NC3=O)CC2)cc1`: the logD in series [1] is 8.32. Moreover, the IC50 is 0.55 µM in series [3] and 1.5 µM in series [2]. The Selectivity in the series listed under Homo sapiens came out at 2.7.
As to `CC(C)N1CCN(C2(c3ccc(Oc4ccc(Br)cc4)cc3)C(=O)NC(=O)NC2=O)CC1`, the log distribution coefficient (logD) in series [1] was found to be 4.47. Further, the Selectivity in the series filed under Homo sapiens was 26.
`COCCN1CCN(C2(c3ccc(Oc4ccc(OC)cc4)cc3)C(=O)N(C)C(=O)N(C)C2=O)CC1`: in series [1], the logD is 0.95. Moreover, the IC50 entry in series [4] and in series [5] was “Not Active” throughout.
On to `O=C1NC(=O)C(c2ccc(Oc3ccc(Br)cc3)cc2)(N2CCN(c3ccc([N+](=O)[O-])cc3)CC2)C(=O)N1`, for which the logD in series [1] came to 6.27. Besides, the IC50 in series [3] was found to be 0.057 µM; in series [2], 0.016 µM. Moreover, the Selectivity in the series listed under Homo sapiens turned out to be 0.28.
Turning to `O=C1NC(=O)C(c2ccc(Oc3ccc(Br)cc3)cc2)C(=O)N1`, the logD in series [1] was found to be 0.41. This compound registered an IC50 in series [2] of 3.7 µM.
For the compound `NCCN1CCN(C2(c3ccc(Oc4ccc(Br)cc4)cc3)C(=O)NC(=O)NC2=O)CC1`, the logD in series [1] was determined as 0.78. Moreover, the values for the IC50 in series [3] and in series [2] were 0.014 µM and 0.01 µM, respectively. Also, the Selectivity in the series listed under Homo sapiens is 0.71.
Take `CC(C)[C@@H](NS(=O)(=O)c1ccc(NC(=O)c2ccc(O[11CH3])cc2)cc1)C(=O)O`: the results for the IC50 in series [6] and in series [2] were 0.2 µM and 0.11 µM, respectively.
On to `O=C1NC(=S)NC(=O)C1(c1ccc(Oc2ccc(Br)cc2)cc1)N1CCN(CCO)CC1`, for which the logD in series [1] was determined as 3.85. Half-maximal inhibition in series [2] (IC50) required 0.00721 µM.
In the case of `O=C1NC(=O)C(c2ccc(Oc3ccc(I)cc3)cc2)(N2CCN(CCO)CC2)C(=O)N1`, the pH-dependent lipophilicity (logD) in series [1] came to 3.68. Also, the Selectivity in the series listed under Homo sapiens came to 3.5.

By logD is commonly meant the decadic logarithm of the distribution of all forms, ionised or not, between an organic phase and buffer at a given pH. A high value points to a more lipophilic compound. In general, IC50 refers to the concentration needed to halve the response being measured. A lower IC50 goes with inhibition by little substance.
